Screens as filed in PubChem.
CaV13 FRET inh: Primary screen for inhibitors of IQ motif and Ca2+-dependent inactivation inhibitor domain binding in CACNA1D, Förster resonance energy transfer in living cells, …; inhibition, % at 12.3 µM; HEK cells, CFP/YFP FRET ICDI-IQ, plate reader, 10 min; percent FRET-ratio fall versus neutral wells; 0.098% of 340,000 active;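 active = mean replicate inhibition of at least 30% and at least 1% of replicates passing that level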
rRNA inh HTS: reduced GFP signal of wild-type E. coli, primary screen, bacterial rRNA inhibitor project, GFP/RFP fluorescence, OD600, single point; E. coli WT GFP vs humanized-ribosome RFP mutants, 24 h; active compounds read low; DMSO median 0, no signal -100; GFP signal change (wild-type ribosome), % (test concentration not listed); 1.6% of 350,000 active; AID 720706, 2013;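 active = significant combined selectivity score with lowered wild-type GFP, culture density cut under 30%, mutant RFP and density less affected; inactive = any of these conditions unmet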
Cneo AK release: Cryptococcus neoformans cell lysis inducers, primary screen, AK release luminescence, single concentration; C. neoformans lysis, adenylate kinase release luminescence, 4 h; normalised: neutral wells 0, clomiphene wells 100; lysis activity, % at 15 µM; 0.2% of 360,000 active; AID 651654, 2012;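 active = mean lysis activity across replicates of at least 80%, whatever share of replicates individually reach that level; inactive = mean lysis activity below 80%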
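Material: C. neoformans cells | Amount: Yeast cell density of 5 × 10^6 cells/mL | Medium: Fresh YPD growth medium | Dosing: Single dose | Times: Static 4 h at 37 °C with compound, 1 h detection | Detection: AK luminescence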
CFTR F508del cor: F508del CFTR correction, initial screen, CFBE line, single point; activity (quench increase), % at 7.58 µM; 0.36% of 350,000 active; CFBE cells, YFP halide quenching; stimulated with forskolin plus potentiator P3; % fluorescence drop versus neutral controls;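 active = mean added fluorescence quench of at least 8% versus neutral control, with both replicates also reaching 8%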;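 also: cells transiently co-express mutant CFTR-F508del with the halide-sensitive YFP; corrector assay measuring rescue of mutant channel to the surface after 24 h compound exposure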
Of the large screens only hits and unclear results are named; the others gave an inactive call; ! = not confirmed by another sample. Compounds with a hit are over-represented: about 1.7% of the library has one in this group of screens.

O=C(C[C@@H]1C[C@@H]2c3cc(NC(=O)CC4CC4)ccc3O[C@@H]2[C@H](CO)O1)NCc1cccc(F)c1	none (no result: CaV13 FRET inh)
C[C@@H]1CN([C@H](C)CO)C(=O)c2cccc(NS(=O)(=O)c3ccc(Cl)cc3)c2O[C@H]1CN(C)C(=O)Nc1ccc(F)cc1	none (no result: CaV13 FRET inh, Cneo AK release)
CC(=O)c1sc(N/N=C\c2c(O)ccc3ccccc23)nc1C	none
O=C(Cc1ccc(Cl)cc1)NCCc1ccc(F)cc1	rRNA inh HTS -24
CCC(=O)Nc1ccc2c(c1)C(=O)N(C)C[C@H](OC)[C@@H](C)CN(C(=O)c1ccccn1)[C@@H](C)CO2	none (no result: CaV13 FRET inh)
C=CCN1c2ccccc2[C@]23C[C@@H](C(=O)OC)N(C(=O)c4cccs4)C2=NC(C(=O)OC)=C(C(=O)OC)[C@H]13	CFTR F508del cor 8.0 (no result: rRNA inh HTS)
S=c1nc(-c2cccc(Cl)c2)[nH][nH]1	none (no result: Cneo AK release)
O=C(CCCSc1ccccc1)Nc1nc(-c2ccccn2)cs1	none (no result: CaV13 FRET inh, rRNA inh HTS, CFTR F508del cor)
c1ccc(SCc2cn(C[C@H]3CC[C@@H]([C@@H]4CC[C@H](Cn5cc(CSc6ccccc6)nn5)O4)O3)nn2)cc1	none
O=C(c1ccc(Cl)cc1)N1CCN(c2ccnc3cc(Cl)ccc23)CC1	rRNA inh HTS -29.4 (no result: Cneo AK release)
Cc1ccc(C(=O)Nc2ccc(O)cc2C(=O)O)cc1C	rRNA inh HTS -25
CC(=O)N(C)C[C@H]1Oc2ccc(NC(=O)NC(C)C)cc2CC(=O)N(C)C[C@H]1C	none (no result: CaV13 FRET inh, Cneo AK release, CFTR F508del cor)
COCC(=O)Nc1ccc2c(c1)OC[C@H](C)N(Cc1cccc(F)c1)C[C@@H](C)[C@H](OC)CN(C)C2=O	none (no result: CaV13 FRET inh, Cneo AK release)
C[C@@H]1CCCCO[C@H](CN(C)C)[C@H](C)CN([C@H](C)CO)C(=O)c2cc(NC(=O)CCCN(C)C)ccc2O1	none (no result: CaV13 FRET inh, Cneo AK release)
CCOc1ccc(NC(=O)CN2C(=O)COc3ccc(S(=O)(=O)N4CCCC4)cc32)cc1	rRNA inh HTS -23
O=C(/C=C/Nc1ccc(Nc2ccccc2)cc1)c1cccs1	rRNA inh HTS -23 (no result: Cneo AK release)
CC(=O)N(C)C[C@H]1Oc2cc(C#CC(C)C)ccc2S(=O)(=O)N([C@H](C)CO)C[C@H]1C	none (no result: CaV13 FRET inh)
O=Cc1c(-c2ccc(Cl)cc2)oc2ccc(O)cc12	rRNA inh HTS -30
CCc1nc2ccccc2c(C(=O)OCC(=O)NCc2ccc3c(c2)OCO3)c1C	none (no result: Cneo AK release, CFTR F508del cor)
C[C@H]1CCCCO[C@H](CN(C)Cc2ccc(C(F)(F)F)cc2)[C@@H](C)CN([C@@H](C)CO)C(=O)c2cc(NS(=O)(=O)c3ccccc3)ccc2O1	none (no result: CaV13 FRET inh)
COc1ccc(CN(C)C[C@@H]2Oc3ccc(NC(=O)Cc4cn(C)c5ccccc45)cc3CC(=O)N([C@@H](C)CO)C[C@@H]2C)cc1	none (no result: CaV13 FRET inh)
Cc1c(Cl)cccc1NC(=S)N1CCN(C(=O)c2ccco2)CC1	rRNA inh HTS -28
CCC(=O)N1[C@H](CO)[C@H](c2ccc(-c3ccccc3)cc2)[C@H]1CNC(=O)COC	none (no result: CaV13 FRET inh, Cneo AK release)
CS(=O)(=O)c1ccc(-c2cnc3c(NC=O)cc(-c4ccsc4)cn23)cc1	none
O=C(/C=C/c1ccc(O)cc1)c1ccc(NC2=C(N3CCCCC3)C(=O)c3ccccc3C2=O)cc1	rRNA inh HTS -37.0
Cc1noc(C)c1NC(=O)N(C)C[C@H]1Oc2c(NC(=O)CCCCCC(=O)Nc3ccccc3N)cccc2C(=O)N([C@@H](C)CO)C[C@H]1C	none (no result: CaV13 FRET inh, Cneo AK release)
Cc1nn(C)c(C(=O)Nc2ccn(C34CC5CC(CC(C5)C3)C4)n2)c1[N+](=O)[O-]	rRNA inh HTS -32 (no result: Cneo AK release, CFTR F508del cor)
Fc1ccc(NC(=S)Nc2ccccc2N2CCOCC2)cc1Cl	rRNA inh HTS -27 (no result: Cneo AK release)
O=C(N/N=C/c1ccccc1C(F)(F)F)c1ccc(O)cc1	rRNA inh HTS -29 (no result: Cneo AK release)
O=C(NCc1ccccn1)c1n[nH]c(=O)c2ccccc12	CFTR F508del cor 8.6
COC(=O)C(Cc1csc2ccc(Cl)cc12)NC(=O)c1ccc(Cl)cc1 (stereo not drawn)	rRNA inh HTS -16 (no result: Cneo AK release)
O=C(CCCn1c(=O)c2sccc2n(Cc2cc(=O)n3ccccc3n2)c1=O)NCc1ccco1	CaV13 FRET inh active
Cc1ccc(C2=NN=C(NC(=O)CSc3nncn3C)SC2)cc1	rRNA inh HTS -23
COc1cccc(/C=N/NC(=O)c2cc(-c3cccn3C)n[nH]2)c1O	rRNA inh HTS -36 (no result: Cneo AK release)
O=C1NC(Cc2ccc(O)cc2)c2nc3ccc(Br)cc3c(=O)n2-c2cc3ccccc3cc21 (stereo not drawn)	CFTR F508del cor 8.2 (no result: rRNA inh HTS)
Nc1nonc1-n1nnc(C(=O)N/N=C/c2ccccc2Cl)c1CSc1ccccc1	rRNA inh HTS -18.0
Cc1noc(C)c1NC(=O)Nc1ccc2c(c1)C(=O)N([C@H](C)CO)C[C@@H](C)[C@@H](CN(C)Cc1ccc3c(c1)OCO3)O2	none (no result: CaV13 FRET inh)
CCC(=O)N[C@@H]1C=C[C@H](CC(=O)NCc2ccccc2OC)O[C@@H]1CO	none (no result: CaV13 FRET inh)
Cc1ccc(NC(=O)C[n+]2cc(-c3ccc(C)cc3)n3c2CCC3)cc1	none (no result: rRNA inh HTS)
C[C@H](CO)N1C[C@H](C)[C@@H](CN(C)C(=O)c2ccc3c(c2)OCO3)Oc2cc(C#Cc3ccccc3F)ccc2S1(=O)=O	none (no result: CaV13 FRET inh)
COc1ccc(-c2cc(C(=O)Oc3ccc([N+](=O)[O-])cc3)c3ccccc3n2)cc1	none (no result: rRNA inh HTS, CFTR F508del cor)
CCCN(C)C[C@H]1OCCCC[C@@H](C)Oc2ccc(NC(=O)Nc3ccc4c(c3)OCO4)cc2C(=O)N([C@H](C)CO)C[C@@H]1C	none (no result: CaV13 FRET inh)
C=C1C(=O)O[C@H]2[C@H]1[C@H](OC(=O)/C(C)=C\C)C[C@]1(CO1)[C@@H]1[C@H](OC(C)=O)C=C(C)[C@]21O	none (no result: rRNA inh HTS, Cneo AK release)
COCCNC(=O)CCSCc1ccccc1F	none (no result: CaV13 FRET inh, rRNA inh HTS, CFTR F508del cor)
CC(=O)N(C)C[C@H]1Oc2cc(C#Cc3ccc(F)cc3)ccc2S(=O)(=O)N([C@H](C)CO)C[C@@H]1C	Cneo AK release 110 (no result: CaV13 FRET inh)
CCCC(=O)Nc1ccc2c(c1)OC[C@@H](C)N(Cc1cncnc1)C[C@@H](C)[C@H](OC)CN(C)C2=O	none (no result: CaV13 FRET inh, Cneo AK release, CFTR F508del cor)
CC(=O)N(C)C[C@H]1Oc2cc(C#Cc3cccc(F)c3)ccc2S(=O)(=O)N([C@@H](C)CO)C[C@H]1C	none (no result: CaV13 FRET inh)
CCCNC(=O)N1[C@H](CO)[C@@H]2c3ccccc3N(C(=O)Nc3ccc(F)cc3)C[C@@H]21	none (no result: CaV13 FRET inh)
CCCOC(=O)C[N+](C)(C)CCOC1CC2CCC1(C)C2(C)C (stereo not drawn)	rRNA inh HTS -47 (no result: Cneo AK release)
CC(C)C#Cc1ccc([C@@H]2[C@@H](CO)N3C(=O)CN(S(=O)(=O)c4ccccc4)C[C@@H]23)cc1	CFTR F508del cor 12 (no result: CaV13 FRET inh, Cneo AK release)
